High-throughput results deposited in PubChem by several laboratories.
miR-122 sensor – miR-122 inhibition in Huh7 cells; activation (reporter increase), % at 12.5 µM; actives 0.3% (n = 340,000); Huh7 miR-122 Renilla luciferase sensor, 48 h; neutral wells = 0, positive control = 100;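 active means mean replicate activation score at least 90 and every replicate individually at or above 90; inconclusive means only one of the two criteria met; inactive means neither criterion met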;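 further: higher luciferase means less miR-122 activity so hits act as miR-122 inhibitors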
Jurkat NFkB inh – lowers PMA/ionomycin-induced NF-kB signal in Jurkat cells; PMA/ionomycin-induced NF-kB luciferase reporter, luminescence; inhibition, % at 4 µM; actives 0.53% (n = 330,000); in the data active means inhibition above about 50%
697 NFkB inh – inhibitors of the PMA/ionomycin-induced NF-kB reporter in 697 B cells. 697 B-cell NF-kB luciferase reporter, 16 h. inhibition, % at 4 µM. actives 0.33% (n = 330,000). AID 435022; in the data active means inhibition above about 35%
NR2E3 ag-1 – agonists of human NR2E3 nuclear receptor. actives 0.35% (n = 360,000). Q9Y5X4. CHO-S Gal4-NCOR/VP16-NR2E3 two-hybrid, luciferase. inhibition of corepressor binding, % at 3.98 µM;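 active means inhibition above the mean of all tested compounds plus 3 SD, cut at about 70% in these data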;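 further: 0% = DMSO with NR2E3 transfected cells and 100% = cells lacking NR2E3 construct; higher means lower luciferase signal from less NR2E3 corepressor binding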
Target sequence (Q9Y5X4 whole entry, looked up, the tested form may be a part): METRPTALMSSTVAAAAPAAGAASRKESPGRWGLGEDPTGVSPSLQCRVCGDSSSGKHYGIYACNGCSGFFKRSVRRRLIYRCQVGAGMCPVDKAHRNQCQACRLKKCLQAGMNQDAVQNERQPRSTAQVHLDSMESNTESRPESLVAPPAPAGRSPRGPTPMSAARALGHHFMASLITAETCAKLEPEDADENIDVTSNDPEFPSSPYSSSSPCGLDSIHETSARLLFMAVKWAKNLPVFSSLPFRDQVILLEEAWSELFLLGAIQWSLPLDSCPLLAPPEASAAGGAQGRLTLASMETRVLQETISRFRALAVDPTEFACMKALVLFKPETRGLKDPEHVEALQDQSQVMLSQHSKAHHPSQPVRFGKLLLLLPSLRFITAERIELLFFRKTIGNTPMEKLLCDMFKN
NR2E3 ag-2 – agonists of human nuclear receptor NR2E3. inhibition of corepressor binding, % at 4.78 µM. actives 0.12% (n = 320,000). GST-NR2E3/biotin-RetCOR TR-FRET, 1536-well;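 active means percent inhibition above the cutoff of mean plus 3 SD of all tested compounds, set per screening campaign, cut at about 20% in these data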;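 further: 0% = DMSO wells and 100% = biotin wells as full block of FRET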
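System: GST-tagged NR2E3 plus biotinylated RetCOR corepressor; Buffer or medium: pH 7.5 Tris-based buffer; Probe or stimulus: RetCOR corepressor, biotinylated, 7 nM; Doses: compound at 4.8 µM, single dose; Schedule: 5 h incubation at 4 °C; Technique: time-resolved FRET; Evaluation: percent inhibition of TR-FRET ratio; Replication: one well per compound, singlicate testing.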
FGF22 binding – FGF22 (human) thermal shift binding; recombinant FGF22 thermal shift, SYPRO orange fluorescence; percent of sucrose octasulfate shift, DMSO zero; activity (Tm shift, normalised), % at 9.99 µM; actives 1.5% (n = 340,000);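 active means mean Tm shift, scaled 0 neutral to 100 positive control, at about 1.3% or above, every replicate too, limit read from the data; inconclusive means no clear call, values can overlap the other calls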
Active calls of the source: *; ? = inconclusive; · = no result given; [ ] = remark or other dose. Most compounds without a hit are left out; they make up all but 2.2% or so of the library.

SMILES	miR-122 sensor	Jurkat NFkB inh	697 NFkB inh	NR2E3 ag-1	NR2E3 ag-2	FGF22 binding
O=C(Cc1cccc2ccccc12)Nc1ccc(OC(F)F)c(Cl)c1	94*	10	25	-27	0	0
O=C(O)C1CCCCC1C(=O)Nc1nc(-c2ccc(Cl)s2)cs1 (configuration not stated)	·	6	-2	-26	-1	43*
CC(C(=O)c1ccccc1)C(O)c1ccccn1 (configuration not stated)	2	·	·	-20	·	44*
CC(NC(=O)COC(=O)C12CC3CC(CC(O)(C3)C1)C2)c1ccccc1 (configuration not stated)	·	-8	-19	-28	·	43*
O=C(NCC[C@@H]1CC[C@@H](NC(=O)C2CC2)[C@@H](CO)O1)Nc1ccc(C(F)(F)F)cc1	·	·	·	·	·	0
CC(=O)c1ccc(OCc2cccc(C(F)(F)F)c2)cc1O	2	13	8	5	7	43*
COc1ccc(NC(=O)Nc2ccc3c(c2)C(=O)N([C@H](C)CO)C[C@@H](C)[C@H](CN(C)Cc2ccc4c(c2)OCO4)O3)cc1	-1[16.7 µM]	·	·	·	·	-1
COc1cccc(CN2CCCCN3[C@H](C2)[C@@H](c2ccc(C#Cc4cccnc4)cc2)[C@@H]3CO)c1	-9[16.7 µM]	·	·	·	·	0
C[C@@H]1CN([C@H](C)CO)S(=O)(=O)c2ccc(-c3ccccc3)cc2O[C@@H]1CN(C)C(=O)c1ccccc1F	17[16.7 µM]	·	·	·	·	·
C/C(=N/NC(=O)c1ccco1)c1cccc(NC(=O)c2ccc(C)o2)c1	-2	4	3	-131	1	·
COc1ccc(NC(=O)Cn2nnc(C(=O)Nc3ccccc3C)c2N)cc1	·	6	15	10	2	44*
COCCN=c1scc(-c2cccs2)n1/N=C/c1ccc(O)c(O)c1O	·	-2	-9	-37	-1	89*
COC(=O)C[C@@H]1CC[C@@H]2[C@H](COc3ccc(NC(=O)c4ccc(C(F)(F)F)cc4)cc3C(=O)N2C)O1	36[16.7 µM]	·	·	·	·	0
O=C1C(Oc2ccccc2)C(c2ccc3c(c2)OCO3)N1CCc1ccc(F)cc1 (configuration not stated)	238*	-4	-34	5	-2	0
Cc1ccc(NS(=O)(=O)c2ccc(C(=O)NCC3CCCO3)cc2)cc1 (configuration not stated)	·	13	3	-21	1	44*
COc1ccc2c3c(n(C)c2c1)[C@@H](CO)N(C(=O)CC1CC1)CC31CN(C(=O)C2CCC2)C1	·	·	·	·	·	0
Cc1ccc(SC2CC(=O)N(c3ccc4c(c3)OCCO4)C2=O)cc1 (configuration not stated)	·	-6	4	-17	3	43*
Cc1cc(C(=O)Nc2cccc3c2O[C@@H](CN(C)CC2CCCCC2)[C@@H](C)CN([C@H](C)CO)C3=O)n(C)n1	97*[16.7 µM]	·	·	·	·	0
COc1ccc(S(=O)(=O)N(C)C[C@@H]2Oc3ccc(NS(=O)(=O)c4c(C)noc4C)cc3CC(=O)N([C@@H](C)CO)C[C@H]2C)cc1	-9[16.7 µM]	·	·	·	·	0
O=c1cc(C(F)(F)F)[nH]c2c(C(F)(F)F)cccc12	2	6	-5	101*	4	·
O=Nc1c2cc(-c3ccccc3)[nH]nc-2c2ccccc12	-1	·	·	-162	·	0
CN(C)S(=O)(=O)c1ccc2c(c1)nc(CCC(=O)NCC(=O)Nc1ccc(F)c(F)c1F)n2C	-4	·	·	1	·	44*
COC(=O)c1sccc1NC(=O)c1cnc2cc(C)nn2c1C	·	-14	-22	18	1	43*
O=S(=O)(c1ccc(Br)cc1)c1nc(-c2ccco2)oc1NCC1CCCO1 (configuration not stated)	13	14	29	-3	1	43*
C[C@H]1CN([C@@H](C)CO)S(=O)(=O)c2ccc(-c3ccc(C(=O)N(C)C)cc3)cc2O[C@@H]1CN(C)Cc1ccccc1C(=O)O	-5[16.7 µM]	·	·	·	·	0
O=S(=O)(c1cccc2cccnc12)N1CCN(Cc2ccc3c(c2)OCO3)CC1	2	-11	11	-2	2	·
O=C(c1cccc([N+](=O)[O-])c1)N1CCc2ccccc21	0	-10	4	-10	1	0
COCCCN1C(=O)[C@@]2(Cc3ccccc31)c1ccccc1C(=O)N(C1CCCCC1)[C@H]2c1ccc(CO)cc1	·	·	·	·	·	0
Cc1cc(C2=NNC(=NCCc3ccccc3)SC2)c(C)n1CC1CCCO1 (configuration not stated)	-3	-8	5	-43	2	0
